Source: article PMC8594913 (Nature cancer, 2021)

Experiments:
MV4–11 cells [1] = test: Global DNA methylation; assay type: cell-based, human; conditions: MV4–11, day 4
Outline: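 MV4–11 cells plated in 10-cm dishes 24 h before treatment with 0.1% DMSO or compound (8-point, threefold serial dilution). Global 5-methylcytosine was measured, and treated values were normalized to vehicle control.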

Mouse pharmacokinetics = assay type: in vivo; conditions: mice
Outline: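 Naive mice, 3 per group, each given a single dose: 2 mg kg⁻¹ i.v. (male CD-1), 2 mg kg⁻¹ s.c. (male C57/BL6) or 30 mg kg⁻¹ s.c. (female Nu/Nu). Composite blood samples were taken over 24 h and measured by HPLC–MS/MS. Parameters came from noncompartmental analysis of mean blood concentration–time profiles; AUC by linear trapezoidal rule.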

[2] = biological target: other methyltransferases (n = 34); test: Methyltransferase selectivity panel; assay type: biochemical; conditions: read-out: IC50 values, methyltransferase panel
Outline: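 Methyltransferase panel run at Reaction Biology with HotSpot technology in IC50 format (10-point, threefold serial dilution).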

SKM-1 tumors = test: Pharmacodynamics in SKM-1 tumors; assay type: in vivo, mouse; conditions: SKM-1, 45 mg kg^−1, 8 d of dosing
Outline: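 SKM-1 subcutaneous xenografts in NOD-scid mice, 3 per group (24 total). Compound given s.c. twice daily in 10% captisol (pH 4.5–5) at 10 ml kg⁻¹. Tumors and blood collected 6 h after the last dose on day 8.5. Tumors assayed for global 5-methylcytosine; blood drug levels by HPLC–MS/MS after acetonitrile precipitation.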

[3] = mouse, in vivo, sc
[4] = Peripheral blood cell counts, SKM-1 study; assay type: in vivo, mouse
Outline: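 SKM-1 xenograft mice. Compound given s.c. twice daily in 10% captisol (pH 4.5–5); reference agent i.p. three times weekly; both at 10 ml kg⁻¹. Blood counts taken at end of dosing (day 28) and after 27 d recovery (day 55), n = 5 per group. One-way ANOVA with Dunnett's test, adjusted P; log₁₀-transformed where variances were unequal.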

[5] = system: MV4–11 human systemic AML model; test: Disseminated MV4–11 AML model, survival; assay type: in vivo, mouse; conditions: 30 d of dosing
[6] = system: 51 hematologic cancer cell lines; test: 6-d proliferation, panel of 51 hematologic cancer cell lines; assay type: cell-based, human
Outline: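 6-d proliferation run by Horizon Discovery on its 2D OncoSignature panel. Compound given as a 10-point, threefold serial dilution, in triplicate. Growth-death index (GDI) runs from −100 (complete cell death) to 100 (no inhibition). Growth IC50 (gIC50) and GDI are reported per line.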

[7] = system: AML cells (MV4–11, GDM-1, SKM-1); test: Western blotting; assay type: cell-based, human
Outline: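 Cells plated in 15-cm dishes 24 h before treatment with 0.1% DMSO or compound (6-point, fivefold serial dilution); GDM-1 cells were treated 2 d at 3.2–10,000 nM. Blots probed with IRDye secondary antibodies and imaged on a LI-COR Odyssey. Total H2AX (and vinculin for GDM-1) served as loading controls.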

SKM-1 xenograft = test: Subcutaneous SKM-1 xenograft; assay type: in vivo, mouse
MV4–11 xenograft = test: Subcutaneous MV4–11 xenograft; assay type: in vivo, mouse
Murine DNMT1 (731–1602) = Murine DNMT1 (731–1602) (Mus musculus, UniProt P13864); test: Investigation of covalent adduct; assay type: binding; conditions: 25 μM, 20 h, hemi-methylated DNA
Chain of Murine DNMT1 (731–1602) (P13864 731-1602): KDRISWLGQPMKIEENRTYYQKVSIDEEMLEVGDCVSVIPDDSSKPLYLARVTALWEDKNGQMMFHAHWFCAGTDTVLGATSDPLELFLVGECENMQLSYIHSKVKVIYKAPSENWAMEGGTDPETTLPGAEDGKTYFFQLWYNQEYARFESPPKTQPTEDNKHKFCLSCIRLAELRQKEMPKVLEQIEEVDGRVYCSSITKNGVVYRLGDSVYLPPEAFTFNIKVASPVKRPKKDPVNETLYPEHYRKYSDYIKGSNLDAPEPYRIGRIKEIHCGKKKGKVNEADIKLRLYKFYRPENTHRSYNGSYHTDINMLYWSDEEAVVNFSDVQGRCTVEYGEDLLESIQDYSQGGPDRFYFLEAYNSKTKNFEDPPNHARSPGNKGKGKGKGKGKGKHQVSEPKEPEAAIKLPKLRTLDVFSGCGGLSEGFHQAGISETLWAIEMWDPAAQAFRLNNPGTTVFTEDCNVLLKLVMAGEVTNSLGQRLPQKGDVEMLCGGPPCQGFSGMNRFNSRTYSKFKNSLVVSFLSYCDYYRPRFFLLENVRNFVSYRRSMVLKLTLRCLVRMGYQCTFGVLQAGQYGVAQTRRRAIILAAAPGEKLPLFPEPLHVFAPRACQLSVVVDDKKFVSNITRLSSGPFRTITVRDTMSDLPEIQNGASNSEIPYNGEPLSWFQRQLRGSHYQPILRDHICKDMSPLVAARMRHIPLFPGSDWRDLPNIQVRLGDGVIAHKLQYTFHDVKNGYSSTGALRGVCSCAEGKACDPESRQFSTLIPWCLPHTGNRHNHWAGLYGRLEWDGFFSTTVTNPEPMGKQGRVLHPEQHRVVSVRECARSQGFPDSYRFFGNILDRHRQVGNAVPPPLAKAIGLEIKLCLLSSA
Outline: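 Murine DNMT1 (731–1602, 5.6 μM) incubated 20 h with 14-mer hemi-methylated DNA duplex (25 μM), with or without compound (25 μM). Buffer: 20 mM Tris pH 7.5, 50 mM NaCl, 5 mM DTT, 20% glycerol, 2.5% DMSO. Aliquots diluted fivefold in 0.05% TFA/0.1% formic acid; 20 pmol protein analysed by intact-mass TOF LC–MS for adducts.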

kinases (n = 369) = test: Kinase selectivity panel; assay type: biochemical; conditions: read-out: IC50 values, kinase panel, panel tested at 10 μM
Outline: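 Kinase panel run at Reaction Biology with HotSpot technology, compound at a single concentration of 10 μM. PIM1, PKD2/PRKD2 and DYRK2 were run in IC50 format (10-point, threefold serial dilution).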

H1507Y mutant DNMT1 = test: Radioactive SPA, H1507Y DNMT1; assay type: biochemical, human
DNMT1 in HepG2 cells = DNMT1 in HepG2 cells (Homo sapiens, UniProt P26358); test: Cellular thermal shift assay; assay type: cell-based; conditions: HepG2, 90 min
Chain of DNMT1 in HepG2 cells (P26358 whole entry): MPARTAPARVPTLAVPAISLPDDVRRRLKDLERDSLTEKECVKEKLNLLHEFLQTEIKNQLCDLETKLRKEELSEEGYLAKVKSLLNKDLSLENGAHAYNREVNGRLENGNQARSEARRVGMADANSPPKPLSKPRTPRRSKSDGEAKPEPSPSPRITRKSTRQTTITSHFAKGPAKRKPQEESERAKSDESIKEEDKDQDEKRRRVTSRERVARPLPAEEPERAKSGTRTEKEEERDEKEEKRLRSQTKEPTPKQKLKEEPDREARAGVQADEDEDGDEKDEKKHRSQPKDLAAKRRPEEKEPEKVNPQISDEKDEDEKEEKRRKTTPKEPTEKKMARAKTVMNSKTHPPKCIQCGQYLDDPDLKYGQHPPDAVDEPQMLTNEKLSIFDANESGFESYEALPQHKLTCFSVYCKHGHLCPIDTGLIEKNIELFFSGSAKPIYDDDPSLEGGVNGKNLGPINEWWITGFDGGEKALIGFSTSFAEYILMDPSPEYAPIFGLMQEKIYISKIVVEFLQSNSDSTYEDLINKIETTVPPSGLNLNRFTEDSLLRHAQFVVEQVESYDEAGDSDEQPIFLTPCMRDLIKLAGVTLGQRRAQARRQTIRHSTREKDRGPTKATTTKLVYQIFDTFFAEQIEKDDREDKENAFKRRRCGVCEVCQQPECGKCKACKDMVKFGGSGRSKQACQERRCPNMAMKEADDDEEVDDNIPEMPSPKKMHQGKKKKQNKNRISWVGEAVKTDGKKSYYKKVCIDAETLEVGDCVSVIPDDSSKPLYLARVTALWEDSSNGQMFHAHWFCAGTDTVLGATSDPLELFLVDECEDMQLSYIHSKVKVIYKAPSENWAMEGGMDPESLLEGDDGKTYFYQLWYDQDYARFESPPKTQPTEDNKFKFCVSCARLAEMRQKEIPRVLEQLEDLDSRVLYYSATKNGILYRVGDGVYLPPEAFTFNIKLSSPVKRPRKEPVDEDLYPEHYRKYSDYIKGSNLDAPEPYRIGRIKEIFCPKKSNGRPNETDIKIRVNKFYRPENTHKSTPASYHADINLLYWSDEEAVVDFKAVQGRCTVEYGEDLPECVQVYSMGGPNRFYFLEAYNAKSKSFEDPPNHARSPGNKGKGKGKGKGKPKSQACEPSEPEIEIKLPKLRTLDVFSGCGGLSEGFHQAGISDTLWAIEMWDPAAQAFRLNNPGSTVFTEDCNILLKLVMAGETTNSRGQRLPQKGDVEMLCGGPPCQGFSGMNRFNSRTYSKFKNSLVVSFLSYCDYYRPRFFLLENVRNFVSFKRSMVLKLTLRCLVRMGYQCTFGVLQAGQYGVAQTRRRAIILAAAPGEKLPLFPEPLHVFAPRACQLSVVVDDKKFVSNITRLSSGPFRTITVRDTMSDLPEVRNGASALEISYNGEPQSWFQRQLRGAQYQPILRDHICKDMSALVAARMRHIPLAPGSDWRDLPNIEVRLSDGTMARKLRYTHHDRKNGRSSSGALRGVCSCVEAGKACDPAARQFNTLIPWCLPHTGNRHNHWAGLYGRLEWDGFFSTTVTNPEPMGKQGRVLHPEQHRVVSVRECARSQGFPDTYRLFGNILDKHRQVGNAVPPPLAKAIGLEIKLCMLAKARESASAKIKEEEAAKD

MV4–11 cells [8] = test: Cell growth–death assay, MV4–11; assay type: cell-based, human
DNMT1 [9] = conditions: cited from earlier work
DNMT3A = conditions: cited from earlier work
DNMT1 [10] = biological target: T1, DNMT1 (Homo sapiens, UniProt P26358); test: Radioactive SPA, DNMT1, 40-mer hemi-methylated DNA; assay type: biochemical; conditions: read-out: DNMT1 IC50
T1 sequence (P26358 whole entry): as above

[11] = system: bacterial M.SssI CpG DNMT; conditions: cited from earlier work
[12] = system: hemi-methylated hairpin oligonucleotide; test: DNA binding assay
Outline: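 Differential scanning fluorimetry on hemi-methylated hairpin oligonucleotide (200 nM) with 100 μM compound or DMSO. Ramp 25–95 °C at 1 °C min⁻¹, fluorescence read after each step. n = 2 biologically independent experiments, two technical replicates each.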

DNMT1 [13] = biological target: T1, DNMT1; test: Reversibility by rapid dilution; assay type: biochemical; conditions: 100-fold rapid dilution
Outline: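 DNMT1 preincubated 20 min with compound, then the complex was diluted 100-fold by adding substrates. Activity recovery was followed over 70 min by quenching at time points after dilution. Data were fit to a fixed steady-state velocity equation.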

Gla1 = Gla1 counter screen; assay type: biochemical; conditions: read-out: Gla1 IC50; n = 40
[14] = Compound stability in media without or with cells; assay type: physicochemical; conditions: 1,000 nM, media without or with MV4–11 cells, 37 °C
Outline: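 MV4–11 cells, or media alone, plated 24 h before adding compound (100 or 1000 nM) and incubated at 37 °C. Remaining compound was quantified by LC-MS/MS.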

DNMT1 (729-1600) = DNMT1 (729-1600) (human, UniProt P26358 729-1600); test: X-ray crystallography
Chain of DNMT1 (729-1600) (P26358 729-1600): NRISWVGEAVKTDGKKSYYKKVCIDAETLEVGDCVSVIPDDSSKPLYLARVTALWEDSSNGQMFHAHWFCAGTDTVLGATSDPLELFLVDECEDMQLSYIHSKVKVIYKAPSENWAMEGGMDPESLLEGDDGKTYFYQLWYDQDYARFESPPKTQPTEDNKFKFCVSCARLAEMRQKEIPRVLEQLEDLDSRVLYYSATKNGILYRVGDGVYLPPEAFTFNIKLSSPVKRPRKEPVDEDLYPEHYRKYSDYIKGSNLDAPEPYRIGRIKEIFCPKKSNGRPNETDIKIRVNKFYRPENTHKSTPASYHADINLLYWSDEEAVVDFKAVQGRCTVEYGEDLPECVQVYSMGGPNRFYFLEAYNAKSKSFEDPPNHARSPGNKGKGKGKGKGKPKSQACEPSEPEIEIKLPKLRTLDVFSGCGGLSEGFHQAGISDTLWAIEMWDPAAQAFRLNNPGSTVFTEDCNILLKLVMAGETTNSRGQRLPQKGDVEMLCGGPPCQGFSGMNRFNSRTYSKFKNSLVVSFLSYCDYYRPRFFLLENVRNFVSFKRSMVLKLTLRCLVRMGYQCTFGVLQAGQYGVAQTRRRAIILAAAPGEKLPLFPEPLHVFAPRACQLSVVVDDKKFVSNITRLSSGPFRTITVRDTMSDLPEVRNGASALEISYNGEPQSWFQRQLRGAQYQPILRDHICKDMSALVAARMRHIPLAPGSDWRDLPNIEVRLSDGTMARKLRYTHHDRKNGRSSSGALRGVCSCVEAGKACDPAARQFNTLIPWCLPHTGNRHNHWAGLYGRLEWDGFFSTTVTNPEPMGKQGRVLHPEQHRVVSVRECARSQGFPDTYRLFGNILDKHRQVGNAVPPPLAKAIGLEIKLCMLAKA

## CCc1c(C#N)c(SC(C(N)=O)c2ccccc2)nc(N2CCC(N)CC2)c1C#N (stereo not drawn) [GSK3685032]
MV4–11 cells [1]
  additional loss of global DNA methylation versus DAC: 13%
  maximal response, loss of global DNA methylation: 83%
Mouse pharmacokinetics
  blood half-life: > 1.8 h
  clearance: low clearance
  volume of distribution: moderate volume of distribution
[2]
  IC50: > 10000 nM
SKM-1 tumors
  maximal loss of DNA methylation in tumors: 46%
[3]
  well tolerated dose: at least 45 mg kg^−1
[4]; day 28, 1 or 5 mg kg^−1
  neutrophils, red blood cells, platelets: no statistically significant changes
[5]
  mice surviving nearly 7 weeks after dosing ended: 50%
  survival benefit over vehicle: > 43 days
[6]; read-out: median growth IC50 (gIC50), day 6, median of panel
  IC50: 640 nM
[7]
  effects on DNMT3A, DNMT3B or γH2AX: no immediate effects
SKM-1 xenograft; SKM-1, subcutaneous twice daily
  dose giving clear tumor regression: ≥ 30 mg/kg
SKM-1 xenograft; SKM-1, ≥30 mg kg^−1, 4-week observation after dosing
  animals maintaining tumor volumes ≤200 mm^3 while off drug: ≥ 60%
MV4–11 xenograft; MV4–11, subcutaneous twice daily
  dose giving clear tumor regression: ≥ 30 mg/kg
MV4–11 xenograft; MV4–11, ≥30 mg kg^−1, 4-week observation after dosing
  animals maintaining tumor volumes ≤200 mm^3 while off drug: ≥ 60%
Murine DNMT1 (731–1602)
  covalent binding to DNMT1: noncovalent
Kinases (n = 369)
  IC50: > 10000 nM
H1507Y mutant DNMT1
  reduction in inhibition of H1507Y mutant versus wild-type DNMT1: > 350 fold
DNMT1 in HepG2 cells
  cellular target engagement (DNMT1 thermal stabilization): stabilization of DNMT1
MV4–11 cells [8]; AML lines, 6 d time course
  onset of growth inhibition: ≥ 3 days

## Cc1cc(Nc2ccc(NC(=O)c3ccc(Nc4ccnc5ccccc45)cc3)cc2)nc(N)n1 [SGI-1027]
DNMT1 [9]
  activity against DNMT1: low μM activity
DNMT3A
  activity against DNMT3A: low μM activity
MV4–11 cells [8]; MV4–11, day 6
  cell growth: inhibited cell growth

## CCc1c(C#N)c(SCc2ccc(N(C)S(C)(=O)=O)cc2)nc(N(C)CCNC)c1C#N [GSK3830052]
DNMT1 [10]
  IC50: 110 ± 20 nM

## O=C(O)C(Cc1c[nH]c2ccccc12)N1C(=O)c2ccccc2C1=O (stereo not drawn) [RG-108]
[11]
  IC50: 12 nM

## Nc1ncnc2c1ncn2[C@@H]1O[C@H](CSCC[C@H](N)C(=O)O)[C@@H](O)[C@H]1O [SAH, S-adenosyl-L-homocysteine, reference compound]
H1507Y mutant DNMT1
  reduction in inhibition of H1507Y mutant versus wild-type DNMT1: not observed

## Nc1ncn([C@H]2C[C@H](O)[C@@H](CO)O2)c(=O)n1 [DAC, decitabine, reference compound]
MV4–11 cells [1]
  concentration above which DNA hypomethylation and gene activation diminish: above 350 nM
[4]; day 28, DAC intraperitoneal three times weekly
  neutrophils, red blood cells, platelets: statistically significant decreases
[5]
  survival benefit over vehicle: 13 days
[6]; day 6
  cell lines with negative growth–death index (GDI): 80%
[7]
  lowest dose with accumulation of γH2AX (DNA damage): 16 nM
SKM-1 xenograft; SKM-1, intraperitoneal three times weekly, not statistically significant
  tumor growth inhibition relative to vehicle: 18%
MV4–11 xenograft; MV4–11, intraperitoneal three times weekly, not statistically significant
  tumor growth inhibition relative to vehicle: 57%
MV4–11 cells [8]; MV4–11
  onset of cell death (negative GDI): 2 days

## CCc1c(C#N)c(SC(C(N)=O)c2ccccc2)nc(N(C)C)c1C#N (stereo not drawn) [GSK3484862]
[12]; 100 μM compound
  nonspecific DNA binding: did not bind DNA nonspecifically
[12]; with DMSO or 100 μM compound
  Tm of hemi-methylated hairpin oligonucleotide: 77.5 °C
DNMT1 [13]
  reversibility of DNMT1 inhibition: rapidly reversible inhibition
Gla1
  IC50: > 50000 nM
[14]
  chemical stability: chemically stable

B1: 12-bp hemi-methylated DNA with zebularine (dsDNA)
DNA 1: GAGGCCGCCTGC
DNA 2: GCAGGCGGCCTC
modifications: strand 1 C6 = 5-methylcytosine (M); strand 2 C6 = zebularine (Z, in place of target cytidine)
DNMT1 (729-1600)
  binding result: binds
